Data set [1] can be described thus: Binding affinity to recombinant Cryptococcus neoformans var. grubii H99 major aspartyl peptidase 1 assessed as inhibition constant.
For data set [2], the system named is Cryptococcus neoformans. The data set is described as follows: Antifungal activity against Cryptococcus neoformans var. grubii H99 expressing major aspartyl peptidase 1 assessed as growth inhibition measured after 48 hrs. The conditions noted are these: dose 0.1-50 µM. Format: functional, organism-based. The method, boiled down: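 C. neoformans H99 grown in YNB with 2% glucose; overnight cultures diluted to OD600 0.1 with 0.1, 1.0, 10 or 50 μM compound or 0.5% DMSO vehicle. Incubated at 30 °C on a tube rotator; terminal saturation density read as OD600 after 48 h. Triplicate cultures, mean ± standard deviation.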

The target of another data set is Cathepsin D (Homo sapiens, UniProt P07339). The data set is described as follows: Inhibition of human cathepsin D assessed as inhibition constant using ACC-GKPILFFRILK-(DNP)-(dR)-NH2 as substrate by spectrophotometric analysis.
Chain of Cathepsin D (P07339 65-162 limits assumed): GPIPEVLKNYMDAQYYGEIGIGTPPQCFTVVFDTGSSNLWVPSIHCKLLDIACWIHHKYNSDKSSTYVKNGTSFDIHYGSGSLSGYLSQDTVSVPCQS
Chain of Cathepsin D (P07339 169-412 limits assumed): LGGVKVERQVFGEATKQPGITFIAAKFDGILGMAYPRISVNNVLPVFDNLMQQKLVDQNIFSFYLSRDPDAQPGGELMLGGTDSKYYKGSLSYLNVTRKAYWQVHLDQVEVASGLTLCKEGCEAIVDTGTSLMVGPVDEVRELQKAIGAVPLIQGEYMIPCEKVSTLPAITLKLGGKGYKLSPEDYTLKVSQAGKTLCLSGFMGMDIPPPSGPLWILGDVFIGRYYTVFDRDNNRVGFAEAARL
The subject of another data set is HL-60. Briefly: Cytotoxicity against human HL-60 cells assessed as cell viability by celltiter-glo luminescent cell viability assay. Format: functional. For orientation: ATP-based viability assays read luminescence as a measure of living cells.
In data set [3] the test system is Cryptococcus neoformans. The data set is described as follows: Antifungal activity against may1delta Cryptococcus neoformans var. grubii H99 assessed as reduction of density in stationary phase at 50 uM measured upto 48 hrs. It counts as functional, organism-based. To be noted: time hrs <=48. Summed up: (§1)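 Logarithmically growing may1Δ (and H99) yeast pelleted and resuspended to OD600 0.1 in unbuffered YNB or YNB with 50 mM MES pH 6.5. Treated with 50 μM compound or 0.5% DMSO vehicle at 30 °C on a tube rotator. OD600 read every 2 h for 12 h, then at 24 and 48 h. Triplicate cultures, mean ± standard deviation.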

For a further data set, the system named is HeLa. Briefly: Cytotoxicity against human HeLa cells assessed as cell viability by celltiter-glo luminescent cell viability assay. It counts as functional.
Another data set concerns the target T1, Renin (Homo sapiens, UniProt P00797).
T1 sequence (P00797 whole entry): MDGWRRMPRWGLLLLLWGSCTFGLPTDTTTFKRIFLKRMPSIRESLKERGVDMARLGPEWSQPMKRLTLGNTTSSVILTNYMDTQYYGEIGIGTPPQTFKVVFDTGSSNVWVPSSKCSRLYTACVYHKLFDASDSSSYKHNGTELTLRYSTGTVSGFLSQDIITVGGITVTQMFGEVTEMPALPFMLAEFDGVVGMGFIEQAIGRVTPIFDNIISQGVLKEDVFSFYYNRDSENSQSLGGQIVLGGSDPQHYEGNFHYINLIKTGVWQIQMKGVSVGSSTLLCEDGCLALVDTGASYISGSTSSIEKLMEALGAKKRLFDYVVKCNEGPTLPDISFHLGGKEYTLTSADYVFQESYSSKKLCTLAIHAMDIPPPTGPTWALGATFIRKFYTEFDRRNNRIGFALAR
The data set is described as follows: Inhibition of human renin assessed as inhibition constant using H-R-E(EDANS)-1HPFHLVIHT-K(DABCYL)-R-OH as susbtrate by spectrophotometric analysis.

A further data set concerns HepG2. The data set is described as follows: Cytotoxicity against human HepG2 cells assessed as cell viability by celltiter-glo luminescent cell viability assay. Format: functional.
Data set [4] deals with Cryptococcus neoformans. The data set is described as follows: Antifungal activity against may1delta Cryptococcus neoformans var. grubii H99 assessed as reduction of density in logarithmic phase at 50 uM measured upto 48 hrs. The conditions noted are these: time hrs <=48. It counts as functional, organism-based. Summed up: as §1
Another data set relates to CCRF-CEM. Briefly: Cytotoxicity against human CCRF-CEM cells assessed as cell viability by celltiter-glo luminescent cell viability assay. It counts as cell-based.
For the next data set, the target named is T2, Cathepsin E (Homo sapiens, UniProt P14091).
T2 sequence (P14091 whole entry): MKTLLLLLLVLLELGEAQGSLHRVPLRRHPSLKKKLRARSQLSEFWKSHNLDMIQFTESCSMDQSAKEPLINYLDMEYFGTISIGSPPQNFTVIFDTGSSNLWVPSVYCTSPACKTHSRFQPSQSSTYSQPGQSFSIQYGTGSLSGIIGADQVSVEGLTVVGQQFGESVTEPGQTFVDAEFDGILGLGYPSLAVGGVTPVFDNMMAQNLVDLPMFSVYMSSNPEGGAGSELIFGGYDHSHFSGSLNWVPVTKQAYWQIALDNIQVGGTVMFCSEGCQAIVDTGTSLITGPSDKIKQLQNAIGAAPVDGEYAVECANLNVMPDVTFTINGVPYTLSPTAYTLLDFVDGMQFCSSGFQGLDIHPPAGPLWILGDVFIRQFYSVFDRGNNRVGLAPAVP
Briefly: Inhibition of human cathepsin E assessed as inhibition constant using ACC-GKPILFFRILK-(DNP)-(dR)-NH2 as substrate by spectrophotometric analysis.

Data set [5] deals with Human immunodeficiency virus type 1 protease (Human immunodeficiency virus 1, UniProt Q72874). The data set is described as follows: Inhibition of wild type HIV-1 protease assessed as initial inhibition constant by spectrophotometric analysis.
Data set [6] in a line: Inhibition of porcine pepsin assessed as inhibition constant using BSA-bromophenol blue as substrate by spectrophotometric analysis. Further details: species or system Sus scrofa.
The next data set relates to MCF7. Briefly: Cytotoxicity against human MCF7 cells assessed as cell viability by celltiter-glo luminescent cell viability assay. It counts as functional.

Active and inactive are the calls of the source. The calls are words filed in the database; no cut-off is given here. Some results are limits rather than exact numbers.

What is called Ki is a dissociation constant, usually derived from enzyme kinetics or from competition with a known ligand. On to `NC(=O)CC[C@H](NC(=O)C[C@H](O)[C@H](Cc1ccccc1)NC(=O)OCc1ccccc1)C(=O)N[C@H](C(N)=O)c1ccccc1`, for which the Ki in data set [1] turned out to be 360 nM.

As for `CCCC[C@H](NC(=O)[C@H](CCC(N)=O)NC(=O)C[C@H](O)[C@H](Cc1ccccc1)NC(=O)OCc1ccccc1)C(N)=O`, the Ki in data set [1] was determined as 170 nM.

In the case of `C[C@@H](O)[C@H](NC(=O)[C@H](CCC(N)=O)NC(=O)C[C@H](O)[C@H](Cc1ccccc1)NC(=O)OCc1ccccc1)C(N)=O`, the Ki in [1] worked out at 1300 nM.

For the compound `CC(C)C[C@H](NC(=O)[C@H](CCC(=O)O)NC(=O)C[C@H](O)[C@H](Cc1ccccc1)NC(=O)OCc1ccccc1)C(N)=O`, the Ki in data set [1] is 160 nM.

Consider `NC(=O)[C@@H](NC(=O)[C@H](CCC(=O)O)NC(=O)C[C@H](O)[C@H](Cc1ccccc1)NC(=O)OCc1ccccc1)c1ccccc1`, for which, in [1], the Ki stood at 210 nM.

`CCC[C@H](NC(=O)[C@H](CCC(=O)O)NC(=O)C[C@H](O)[C@H](Cc1ccccc1)NC(=O)OCc1ccccc1)C(N)=O`: the Ki in data set [1] stood at 410 nM.

On to `CC[C@H](C)[C@H](NC(=O)[C@H](CCC(=O)O)NC(=O)C[C@H](O)[C@H](Cc1ccccc1)NC(=O)OCc1ccccc1)C(N)=O`, for which, in [1], the inhibition constant Ki worked out at 410 nM.

As for `CC(C)[C@H](NC(=O)[C@H](CCC(=O)O)NC(=O)C[C@H](O)[C@H](Cc1ccccc1)NC(=O)OCc1ccccc1)C(N)=O`, the Activity result in the data set on Cryptococcus neoformans [2] is “Dose-Dependent Effect”. In addition, in data set [1], the Ki turned out to be 82 nM.

As to `CC[C@H](C)[C@H](NC(=O)[C@H](CCC(N)=O)NC(=O)C[C@H](O)[C@H](Cc1ccccc1)NC(=O)OCc1ccccc1)C(N)=O`, the Ki in data set [1] was 240 nM.

Turning to `CSCC[C@H](NC(=O)[C@H](CCC(N)=O)NC(=O)C[C@H](O)[C@H](Cc1ccccc1)NC(=O)OCc1ccccc1)C(N)=O`, the Ki in data set [1] worked out at 290 nM.

For the compound `CCCC[C@H](NC(=O)[C@H](CCC(=O)O)NC(=O)C[C@H](O)[C@H](Cc1ccccc1)NC(=O)OCc1ccccc1)C(N)=O`, the Activity result in the data set with Cryptococcus neoformans [2] was “Dose-Dependent Effect”. Further, the inhibition constant (Ki) in [1] was 180 nM.

For the compound `CC[C@H](NC(=O)[C@H](CCC(=O)O)NC(=O)C[C@H](O)[C@H](Cc1ccccc1)NC(=O)OCc1ccccc1)C(N)=O`, in data set [1], the Ki is 760 nM.

Consider `C[C@@H](O)[C@H](NC(=O)[C@H](CCC(=O)O)NC(=O)C[C@H](O)[C@H](Cc1ccccc1)NC(=O)OCc1ccccc1)C(N)=O`, for which the Ki in [1] amounted to 250 nM.

For the compound `NC(=O)[C@H](CC1CCCCC1)NC(=O)[C@H](CCC(=O)O)NC(=O)C[C@H](O)[C@H](Cc1ccccc1)NC(=O)OCc1ccccc1`, the Ki in [1] turned out to be 160 nM.

With `CC(C)[C@H](NC(=O)[C@H](CCC(N)=O)NC(=O)C[C@H](O)[C@H](Cc1ccccc1)NC(=O)OCc1ccccc1)C(N)=O`, the Ki in data set [1] was found to be 120 nM.

With `NC(=O)CC[C@H](NC(=O)C[C@H](O)[C@H](Cc1ccccc1)NC(=O)OCc1ccccc1)C(=O)N[C@@H](Cc1ccccc1)C(N)=O`, the Ki in data set [1] worked out at 320 nM.

Take `NC(=O)CC[C@H](NC(=O)C[C@H](O)[C@H](Cc1ccccc1)NC(=O)OCc1ccccc1)C(=O)N[C@@H](CC1CCCCC1)C(N)=O`: in data set [1], the Ki was found to be 400 nM.

`Cc1nc(COc2ccc(C[C@H](NC(=O)O[C@H]3CO[C@H]4OCC[C@H]43)[C@H](O)CN(CC(C)C)S(=O)(=O)c3ccc4c(c3)OCO4)cc2)cs1` [BRECANAVIR]: the Ki in [1] was 350 nM.

Regarding `CCC[C@H](NC(=O)[C@H](CCC(N)=O)NC(=O)C[C@H](O)[C@H](Cc1ccccc1)NC(=O)OCc1ccccc1)C(N)=O`, the Ki in data set [1] turned out to be 470 nM.

Turning to `NC(=O)[C@H](Cc1c[nH]c2ccccc12)NC(=O)[C@H](CCC(=O)O)NC(=O)C[C@H](O)[C@H](Cc1ccccc1)NC(=O)OCc1ccccc1`, the inhibition constant Ki in [1] was 340 nM.

Consider `CC(C)[C@H](NC(=O)[C@H](Cc1ccccc1)C[C@H](O)[C@H](Cc1ccccc1)NC(=O)OC(C)(C)C)C(=O)N[C@@H](Cc1ccccc1)C(=O)N1CCOCC1`, for which the Ki in data set [1] came to 13 nM.

With `CCOP(=O)(COc1ccc(C[C@H](NC(=O)O[C@H]2CO[C@H]3OCC[C@H]32)[C@H](O)CN(CC(C)C)S(=O)(=O)c2ccc(OC)cc2)cc1)OCC`, the Ki in data set [1] was determined as 170 nM.

For orientation: CC50 means the concentration at which the toxic effect on the cells reaches its halfway point. For `NC(=O)[C@H](CCc1ccccc1)NC(=O)[C@H](CCC(=O)O)NC(=O)C[C@H](O)[C@H](Cc1ccccc1)NC(=O)OCc1ccccc1`, the Ki amounted to 620 nM at Cathepsin D; 19000 nM on Renin; 440 nM on Cathepsin E; 0.032 nM in [5]; 12 nM in data set [1]; 1600 nM in data set [6]. Also, in the data set with Cryptococcus neoformans [2], the Activity result was “Dose-Dependent Effect”. The CC50 in the data set on HL-60, in the data set with HeLa, in the data set on HepG2, in the data set with CCRF-CEM and in the data set with MCF7 was greater than 80000 nM each time. Moreover, the outcome in the data set with Cryptococcus neoformans [3] and with Cryptococcus neoformans [4] was inactive.

With `CC(C)CN(C[C@@H](O)[C@H](Cc1ccccc1)NC(=O)O[C@H]1CCOC1)S(=O)(=O)c1ccc(N)cc1`, the Ki in data set [1] was 750 nM.

In the case of `CSCC[C@H](NC(=O)[C@H](CCC(=O)O)NC(=O)C[C@H](O)[C@H](Cc1ccccc1)NC(=O)OCc1ccccc1)C(N)=O`, in [1], the Ki is 280 nM.

As for `NC(=O)[C@H](Cc1ccccc1)NC(=O)[C@H](CCC(=O)O)NC(=O)C[C@H](O)[C@H](Cc1ccccc1)NC(=O)OCc1ccccc1`, in [1], the Ki was found to be 390 nM.

For the compound `CC[C@H](NC(=O)[C@H](CCC(N)=O)NC(=O)C[C@H](O)[C@H](Cc1ccccc1)NC(=O)OCc1ccccc1)C(N)=O`, the Ki in data set [1] stood at 1200 nM.

Consider `NC(=O)CC[C@H](NC(=O)C[C@H](O)[C@H](Cc1ccccc1)NC(=O)OCc1ccccc1)C(=O)N[C@@H](CCc1ccccc1)C(N)=O`, for which the Ki in [1] was 64 nM.

The values are drawn from ChEMBL document CHEMBL5036316, “Re-emerging Aspartic Protease Targets: Examining Cryptococcus neoformans Major Aspartyl Peptidase 1 as a Target for Antifungal Drug Discovery” (J Med Chem, 2021).
